# Measured values published in article PMC10634270 (ACS Omega, 2023).
# Columns and labels:
# [1] = Stability experiments in DMSO; type: physicochemical; details: up to 40 °C, over 24 h
# [2] = Antioxidant ABTS decolorization assay; details: relative to ascorbic acid
# Outline: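 Antioxidant capacity is read as ABTS radical decolorization. It is expressed relative to ascorbic acid as ascorbic acid equivalents in mol mol–1. Values are given with standard deviation.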
# Hs27 fibroblasts = experiment: Cell viability MTT assay on Hs27 fibroblasts; type: cell-based, human; details: for cytotoxicity against Hs27 fibroblasts (in words): either human cell line
# Outline: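 In vitro viability screen on Hs27 human fibroblasts, the same cells that serve as hosts in the parasite proliferation assay. IC50 is reported with confidence intervals.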
# HeLa wt cells = experiment: Cell viability MTT assay on HeLa wt cells; type: cell-based, human; details: for cytotoxicity against HeLa cells (in words): either human cell line
SMILES,ascorbic acid equivalent antioxidant capacity (AEAC) [2],cytotoxicity against Hs27 fibroblasts (in words) (Hs27 fibroblasts),cytotoxicity against HeLa cells (in words) (HeLa wt cells),other results
"COc1cc(C)c(-c2c(C)cc(OC)c3c(=O)cc(-c4ccc(N(C)C)cc4)oc23)c2oc(-c3ccc(N(C)C)cc3)cc(=O)c12 [9ac, rac-2,2′-Bis(4-(dimethylamino)phenyl)-5,5′-dimethoxy-7,7′-dimethyl-4H,4′H-[8,8′-bichromene]-4,4′-dione]",0.197 equiv ascorbic acid [mol mol^–,–,–,stability in DMSO [1]: stable
"COc1ccc(-c2cc(=O)c3c(OC)cc(C)c(-c4c(C)cc(OC)c5c(=O)cc(-c6ccc(OC)cc6)oc45)c3o2)cc1 [9aa, rac-5,5′-Dimethoxy-2,2′-bis(4-methoxyphenyl)-7,7′-dimethyl-4H,4′H-[8,8′-bichromene]-4,4′-dione]",0.25 equiv ascorbic acid [mol mol^–1],–,–,–
"COc1cc(C)cc2oc(-c3ccc(C(F)(F)F)cc3)cc(=O)c12 [8ad, 5-Methoxy-7-methyl-2-(4-(trifluoromethyl)phenyl)-4H-chromen-4-one]",–,noncytotoxic,noncytotoxic,–
"COc1cc(OC)c2c(=O)cc(-c3ccc(C(F)(F)F)cc3)oc2c1-c1c(OC)cc(OC)c2c(=O)cc(-c3ccc(C(F)(F)F)cc3)oc12 [9bd, rac-5,5′,7,7′-Tetramethoxy-2,2′-bis(4-(trifluoromethyl)phenyl)-4H,4′H-[8,8′-bichromene]-4,4′-dione]",–,noncytotoxic,noncytotoxic,–
"COc1cc(OC)c2c(=O)cc(-c3ccc(C(F)(F)F)cc3)oc2c1 [8bd, 5,7-Dimethoxy-2-(4-(trifluoromethyl)phenyl)-4H-chromen-4-one]",–,noncytotoxic,noncytotoxic,–
"COc1cc(C)c(-c2c(C)cc(OC)c3c(=O)cc(-c4ccc(C(F)(F)F)cc4)oc23)c2oc(-c3ccc(C(F)(F)F)cc3)cc(=O)c12 [9ad, rac-5,5′-Dimethoxy-7,7′-dimethyl-2,2′-bis(4-(trifluoromethyl)phenyl)-4H,4′H-[8,8′-bichromene]-4,4′-dione]",–,noncytotoxic,noncytotoxic,–
"Cc1cc(O)c2c(=O)cc(-c3ccc(N(C)C)cc3)oc2c1-c1c(C)cc(O)c2c(=O)cc(-c3ccc(N(C)C)cc3)oc12 [compound 11, rac-2,2′-Bis(4-(dimethylamino)phenyl)-5,5′-dihydroxy-7,7′-dimethyl-4H,4′H-[8,8′-bichromene]-4,4′-dione]",0.037 equiv ascorbic acid [mol mol^–,–,–,"IC50 (Hs27 fibroblasts; Homo sapiens, HS27, 24 h, read-out: IC50 (Hs27)): > 200 µM; IC50 (HeLa wt cells; Homo sapiens, HeLa, 48 h, read-out: IC50 (HeLa)): > 100 µM"
